Shown is part of a subset that was picked to be rich in hits.
IDH1 R132H inh – inhibitors of IDH1 R132H reductase, primary screen, biochemical, plate reader, single point. Isocitrate dehydrogenase [NADP] cytoplasmic (Homo sapiens), O75874. diaphorase/resazurin fluorescence, 60 min. inhibition, % at 10 µM. hit rate 0.18% among 70,000. AID 624101, 2012; in the data active means inhibition above about 34%;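 further: 0% = DMSO and 100% = no enzyme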
Target sequence (O75874 whole entry R132H): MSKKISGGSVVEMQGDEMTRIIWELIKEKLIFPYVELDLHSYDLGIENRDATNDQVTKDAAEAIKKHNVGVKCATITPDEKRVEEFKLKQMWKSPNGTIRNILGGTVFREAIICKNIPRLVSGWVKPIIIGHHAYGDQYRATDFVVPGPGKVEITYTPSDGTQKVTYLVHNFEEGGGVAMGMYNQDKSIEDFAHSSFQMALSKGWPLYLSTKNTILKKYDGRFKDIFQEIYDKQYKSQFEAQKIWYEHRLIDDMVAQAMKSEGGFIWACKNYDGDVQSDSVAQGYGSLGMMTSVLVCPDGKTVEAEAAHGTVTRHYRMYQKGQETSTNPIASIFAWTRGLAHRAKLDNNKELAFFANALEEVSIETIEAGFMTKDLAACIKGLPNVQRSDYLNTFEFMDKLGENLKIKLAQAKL
GASC1 inh – inhibitors of GASC-1 (KDM4C) histone demethylase, primary screen, biochemical, single concentration HTS; Lysine-specific demethylase 4C (Homo sapiens), Q9H3R0; GST-KDM4C 2-372, H3K9me3 peptide, LANCE TR-FRET; inhibition, % at 12.5 µM; hit rate 0.15% among 96,000; AID 720574, 2013;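 active means mean replicate inhibition above about 25%, with at least 55% of replicates also reaching it, limit read from the data, passing the limit was not always enough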
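Assay system: GST-GASC-1 enzyme fragment 2-372 | Amount: 10 nM enzyme | Medium: HEPES buffer, pH 7.5, plus ascorbate | Reagent: H3K9me3 peptide substrate, Fe(II), 2-oxoglutarate | Doses: Single-point compound screen | Incubation: 30 min demethylation and 1 h detection at room temperature | Measured by: LANCE TR-FRET, excitation 340 nm, emissions 618 and 671 nm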
Tcruzi prolif – T. cruzi intracellular proliferation inhibitors, primary screen, cell-based, beta-gal Tulahuen parasites, NIH3T3 host, luminescence; T. cruzi beta-gal in NIH3T3, GalScreen luminescence, 90 h; inhibition, % at 8.34 µM; hit rate 5.9% among 77,000; AID 624255, 2012;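 active means mean inhibition above about 93%, with at least 55% of replicates each passing it, limit read from the data, passing the limit was not always enough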
The depositor's hits bear a star; nt = not tested or not shown; ! = not confirmed by another sample.

SMILES	IDH1 R132H inh	GASC1 inh	Tcruzi prolif
CCCNC(=O)N1[C@H](CO)[C@H](c2ccc(C3=CCCC3)cc2)[C@@H]1CN(C)C(C)=O	nt	2	23
C=C1CC[C@H]2C(=C)CC[C@@]3(O)C(=C)C(=O)O[C@@H]3[C@@H]12	0	nt	nt
CO[C@@H]1CN(C)C(=O)c2ccc(NC(=O)c3ccccc3)cc2OC[C@H](C)N(C)C[C@@H]1C	89*	19	-10
N#Cc1cccc(-c2ccc(C3[C@@H]4CN(S(=O)(=O)c5ccc(F)cc5)C[C@H]3N4)cc2)c1 (stereo not given in full)	nt	34*!	nt
C[C@@H]1CN([C@@H](C)CO)C(=O)c2cccc(NC(=O)CCCCCC(=O)Nc3ccccc3N)c2O[C@@H]1CN(C)S(=O)(=O)c1ccccc1	nt	0	nt
C[C@H]1CN([C@@H](C)CO)C(=O)c2cccc(NC(=O)c3ccc(-c4nccs4)cc3)c2O[C@@H]1CN(C)Cc1ccc(C(=O)Nc2ccccc2N)cc1	nt	1	104*
CCc1cnc(N2[C@H](CO)[C@H](c3ccc(C#CC(C)C)cc3)[C@@H]2C#N)s1	nt	2	89
COc1cccc(-c2ccc3c(c2)[C@H]2[C@H](CCN2S(=O)(=O)C2=NC(C)C=N2)[C@@H](CO)N3C)c1 (stereo not given in full)	nt	0	24
C[C@@H]1O[C@@H](O[C@H]2[C@H](O[C@H]3CC[C@@]4(C)C(CC[C@]5(C)C4CC=C4C6CC(C)(C)CC[C@]6(C(=O)O)CC[C@]45C)[C@]3(C)CO)OC[C@H](O)[C@@H]2O)[C@H](O)[C@H](O)[C@H]1O (stereo not given in full)	0	nt	nt
Cc1ccc(-c2csc3nnc(SCC(=O)N4CCOCC4)n23)cc1	1	nt	nt
C/C=C/c1cnc2c(c1)C(=O)N([C@H](C)CO)C[C@@H](C)[C@H](CN(C)Cc1ccccc1F)O2	0	2	nt
COc1ccc(C)cc1S(=O)(=O)N(CC(=O)O)c1cc(C)cc(C)c1	0	nt	nt
C[C@@H]1CN([C@@H](C)CO)C(=O)c2c(c3ccccc3n2C)-c2ccccc2CO[C@H]1CN(C)S(=O)(=O)c1cccc(C#N)c1	nt	-1	93
C[C@@H]1CN([C@@H](C)CO)C(=O)c2cc(NC(=O)Nc3cccc4ccccc34)ccc2O[C@@H](C)CCCCO[C@@H]1CN(C)C(=O)C1CCCCC1	nt	-1	96
C/C=C/c1ccc([C@@H]2[C@H]3CN(S(=O)(=O)c4ccc(F)cc4)CCCCN3[C@H]2CO)cc1	nt	0	96
O=C(CSc1nc2ccc(NC(=O)c3ccccc3Br)cc2s1)Nc1ccccc1	0	nt	nt
C[C@@H]1O[C@@H](O[C@H]2[C@@H]3C=CO[C@@H](O[C@@H]4O[C@H](CO)[C@@H](O)[C@H](O)[C@H]4O)[C@@H]3[C@@]3(CO)O[C@@H]23)[C@H](O)[C@H](OC(=O)/C=C/c2ccc(O)cc2)[C@H]1O	1	nt	nt
CO[C@H]1CN(C)C(=O)c2ccc(NC(=O)C3CCCC3)cc2OC[C@H](C)N(C(C)=O)C[C@H]1C	0	47*	nt
CCc1ccc2[nH]c(C(=O)Nc3ccccc3C(C)CC)cc2c1 (stereo not given)	2	nt	nt
CC(C)(C(=O)Oc1ccccc1)S(=O)(=O)c1ccc(C(F)(F)F)cn1	-1	nt	nt
C[C@H]1CN([C@@H](C)CO)C(=O)c2cccc(NC(=O)c3nc4ccccc4s3)c2O[C@H]1CN(C)Cc1ccc(C(=O)Nc2ccccc2N)cc1	nt	-1	97*
C[C@@H]1CCCCO[C@@H](CN(C)C(=O)Nc2ccc(C(F)(F)F)cc2)[C@@H](C)CN([C@H](C)CO)C(=O)c2cc(NS(=O)(=O)c3cccs3)ccc2O1	1	0	nt
CCCCn1cc(C2CC(=O)N(c3ccc(Br)cc3)C2=O)c2ccccc21 (stereo not given)	0	nt	nt
Cc1ccccc1-c1ccc([C@@H]2[C@H]3CN(C(=O)Nc4cccc(F)c4)CCCCN3[C@H]2CO)cc1	nt	-1	90
C[C@@H]1CN([C@@H](C)CO)C(=O)c2c(c3ccccc3n2C)-c2ccccc2CO[C@@H]1CN(C)S(=O)(=O)c1ccsc1	3	-2	62
SMILES	IDH1 R132H inh	GASC1 inh	Tcruzi prolif
C[C@H](CO)N1C[C@H](C)[C@@H](CN(C)Cc2ccncc2)Oc2c(NC(=O)c3nc4ccccc4s3)cccc2C1=O	35*	-3	nt
CC(C)C#Cc1ccc([C@@H]2[C@@H](C#N)N(C(=O)C3CCC3)[C@@H]2CO)cc1	nt	0	90
O=C(O)CCCCCC(=O)N/N=C/c1cc(O)ccc1Br	5	nt	nt
C=CCN1C(=O)[C@@]2(O[C@@H](CCn3cc(CCO)nn3)[C@H]([Si](C)(C)c3ccc(OC)cc3)[C@H]2C)c2cc(NC(=O)c3ccc(OC)cc3)ccc21	66*	nt	nt
CCC(=O)Nc1ccc2c(c1)OC[C@H](C)N(CC1CCOCC1)C[C@H](C)[C@H](OC)CN(C)C2=O	2	44*	19
CO[C@@H]1CN(C)C(=O)c2cc(NC(=O)c3cccc(F)c3)ccc2OC[C@H](C)N(C(C)=O)C[C@H]1C	98*	65*	44
CCN(CC)CCNc1ncnc2scc(-c3ccc(F)cc3)c12	-1	nt	nt
CC(C)N(Cc1nc(-c2ccccc2)no1)S(=O)(=O)c1ccccc1[N+](=O)[O-]	0	nt	nt
COc1cccc(S(=O)(=O)N2CCCCN3[C@@H](CO)[C@@H](c4ccc(C#CC5CC5)cc4)[C@@H]3C2)c1	nt	-1	53
OC[C@H]1O[C@@H](OC(CCCCc2ccc(O)cc2)CCc2ccc(O)cc2)[C@H](O)[C@@H](O)[C@@H]1O (stereo not given in full)	2	nt	nt
CCCC#Cc1cnc2c(c1)C(=O)N([C@@H](C)CO)C[C@H](C)[C@@H](CN(C)C(=O)Cc1ccncc1)O2	51*	-1	44
CCN(C[C@H]1N[C@H](CO)[C@H]1c1ccc(-c2ccc(F)cc2)cc1)C(=O)COC	nt	1	-28
COCC(=O)N1CC[C@H]2[C@@H]1c1cc(-c3ccc(F)cc3)ccc1N(C)[C@H]2CO	nt	5	90
CO[C@H]1CN(C)C(=O)c2ccc(NC(=O)c3cccc(F)c3)cc2OC[C@H](C)N(C)C[C@H]1C	2	38*	-36
O=C(CCCCC(=O)N/N=C/c1cc(O)ccc1O)NO	88*	nt	nt
C[C@H](CO)N1C[C@H](C)[C@@H](CN(C)Cc2cncnc2)Oc2ncc(/C=C/c3ccccc3)cc2C1=O	79*	52*	62
CCCC#Cc1cnc2c(c1)C(=O)N([C@H](C)CO)C[C@H](C)[C@@H](CN(C)Cc1cccnc1)O2	100*	64*	-4
C[C@@H]1CCCCO[C@H](CN(C)C(=O)NC2CCCCC2)[C@@H](C)CN([C@H](C)CO)C(=O)c2cc(NC(=O)Nc3ccc(C(F)(F)F)cc3)ccc2O1	nt	0	92
Cc1sc2ncnc(SCC(=O)Nc3ccc(-c4nc5ccccc5s4)cc3)c2c1C	-1	nt	nt
COC(=O)CCCCCCC(=O)N/N=C/c1cc(O)ccc1O	53*	nt	nt
C[C@@H]1CCCCO[C@H](CN(C)CC2CCCCC2)[C@H](C)CN([C@H](C)CO)C(=O)c2cc(NC(=O)Nc3ccc4c(c3)OCO4)ccc2O1	0	-1	60
CC(=O)N(C)C[C@@H]1Oc2cc(C#Cc3ccccc3F)ccc2S(=O)(=O)N([C@H](C)CO)C[C@H]1C	-5	0	38
CC(=O)N(C)C[C@H]1Oc2cc(-c3ccncc3)ccc2S(=O)(=O)N([C@@H](C)CO)C[C@H]1C	2	0	50
CS(=O)(=O)N1[C@H](C#N)[C@H](c2ccc(C#CC3CCCCC3)cc2)[C@H]1CO	nt	-2	99*
CCCC#Cc1ccc2c(c1)O[C@@H](CN(C)C(=O)Nc1ccc(OC)cc1)[C@H](C)CN([C@@H](C)CO)S2(=O)=O	nt	1	92
CN(C)c1ccc2c(c1)[C@@H]1C[C@@H](CC(=O)NCc3ccccn3)O[C@@H](CO)[C@@H]1O2	-10	28*	-11
COc1ccccc1C(=O)Oc1c(CN2CCOCC2)cc(Cl)c2cccnc12	-1	nt	nt

Compound activity (PubChem BioAssay)
